Test results from PMC6415796 (Nano letters, 2015).
“Also recorded” adds a separate entry of the source. Strand notation (5' to 3'): a small letter for the sugar, then the base; units joined by * are phosphorothioate-linked, units joined directly phosphodiester-linked; [ ] holds rarer units or linkages, { } end groups; capitals alone tell only the bases. [tcDNA-N] = tricyclo-DNA nucleotide (N: the base); m = 2'-O-methyl

How the values were obtained:
[1] = tested on: class A scavenger receptor subtypes (SCARAs); experiment: PPMO splice-switching activity; type: cell-based, murine; conditions: for Effect of SR ligand or control on splice-switching activity of PPMO: differentiated C2C12, ligand 50 μg/ml for 1 h before PPMO 500 nM for 4 h in Opti-MEM, then 20 h, nested RT-PCR
[2] = Critical micelle concentration by dye micellization method; type: physicochemical; conditions: eosin Y 0.019 mM, absorbance at 542 nm, rounded value
[3] = Zeta potential measurement; type: physicochemical
[4] = Uptake and activity comparison of fluorescently labelled ASOs; type: cell-based; conditions: Fig. S4
[5] = DLS after incubation with physiological albumin solution; type: physicochemical; conditions: equal volume BSA 4.25 g/dL in PBS, 1 h at 37 °C, diluted 10x before DLS
[6] = DLS analysis of ASOs in PBS; type: physicochemical; conditions: 1 mM ASO in PBS, each measured 3 times
[7] = molecular target: T1, SCARA1 (Mus musculus, UniProt P30204); experiment: Dmd exon 23 skipping; type: in vivo, mice; conditions: 10 mg/kg intravenous, 1 week, n=4, qPCR
T1 sequence (P30204 1-351 limits assumed): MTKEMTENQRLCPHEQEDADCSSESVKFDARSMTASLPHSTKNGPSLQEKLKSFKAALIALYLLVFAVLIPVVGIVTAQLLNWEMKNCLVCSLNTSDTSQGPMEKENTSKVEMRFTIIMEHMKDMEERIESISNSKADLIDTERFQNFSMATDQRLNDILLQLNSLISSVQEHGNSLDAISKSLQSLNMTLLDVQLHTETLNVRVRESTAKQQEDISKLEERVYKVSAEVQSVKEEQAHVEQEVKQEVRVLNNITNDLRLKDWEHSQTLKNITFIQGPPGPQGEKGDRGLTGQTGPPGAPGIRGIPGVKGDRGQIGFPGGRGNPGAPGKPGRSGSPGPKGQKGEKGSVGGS
Summary of the method: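 SCARA1-/- and C57BL/6 mice (14 months old, n = 4) received 10 mg/kg peptide–PMO conjugate in 0.9% saline via tail vein. After one week, tibialis anterior, diaphragm and heart were snap-frozen. Multiplex Taqman qPCR on 25 ng cDNA used FAM primers spanning exon 20-21 and HEX primers spanning exon 23-24. Skipping percentage came from normalising exon 23-24 to exon 20-21 amplification.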

[8] = TEM visualization of self-assembled nanoparticles; type: physicochemical; conditions: Fig. S3
[9] = tested on: Differentiated C2C12 cells; experiment: Uptake of FITC-labelled ASOs with SR ligands; type: cell-based, murine; conditions: ligand pretreatment 1 h, then FITC-ASO 200 nM for 4 h
Summary of the method: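 C2C12 cells were grown in DMEM with 10% FBS, then differentiated 3-4 days in DMEM with 2% horse serum (2.5x10⁴/cm²). Cells were pretreated 1 h with scavenger-receptor ligands or control polyanions at 100 μg/ml. They were then given FITC-2'OMePS or FITC-tcDNA (200 nM) for 4 h, washed, and methanol-fixed (-20 °C, 10 min). Mean fluorescence intensity came from microscopy images; one-way ANOVA, mean ± SEM.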

## chondroitin sulfate
[1]
  Effect of SR ligand or control on splice-switching activity of PPMO: no effect

## RXRRBRRXRRBRXB [PPMO]
[2]
  Critical micelle concentration (CMC): about 1.4 μM
[3]; in PBS
  Zeta potential: -1.21 ± 0.63
[3]; in serum-free medium
  Zeta potential: -3.48 ±2.31
[3]; in water
  Zeta potential: 10 ± 2.70
[4]
  Extent of uptake relative to other chemistries: several folds higher uptake than the other two chemistries
[5]
  DLS particulate peaks in albumin model: high intensity particulate peaks
[6]
  DLS population profile (peaks): two peaks, one for singular molecules and one representing a particulate population

## dextran sulfate
[1]
  Effect of SR ligand or control on splice-switching activity of PPMO: completely inhibited

## RXRRBRRXR YQFLI RXRBRXRB [Pip6a-PMO]
[7]
  Exon 23-skipping activity in SCARA1 knock-out versus wild-type mice, diaphragm: significantly reduced
  Exon 23-skipping activity in SCARA1 knock-out versus wild-type mice, heart: significantly reduced
[8]
  Nanoparticle formation and relative size by TEM: spontaneously forms nanoparticles; also recorded: smaller than B-PMO nanoparticles
[1]; Fig. S3
  Uptake in the presence of SR ligands: significantly inhibited

## 2’OMe: 2’Omethyl phosphorothioate ASO 5’- GGCCAAACCUCGGCUUACCU-3’, synthesized by IDT (antisense mG*mG*mC*mC*mA*mA*mA*mC*mC*mU*mC*mG*mG*mC*mU*mU*mA*mC*mC*mU)
[5]
  DLS particulate peaks in albumin model: failed to do so
[6]
  DLS population profile (peaks): predominant peak was of singular molecules
  DLS size of predominant peak (singular molecules): around 2 nm
[9]
  Uptake in the presence of fucoidin and dextran sulfates: only partially inhibited

## tcDNA: phosphorothioated tricyclo DNA 5’-AACCTCGGCTTACCT-3’, synthesized by SYNTHENA (all [tcDNA-N], all phosphorothioate, methylation of C not given here)
[4]
  Extent of uptake relative to other chemistries: significantly higher than that of 2’OMe

## fucoidin sulfate
[1]
  Effect of SR ligand or control on splice-switching activity of PPMO: completely inhibited
